Key:
[1] = system: Candida albicans; experiment: Antimicrobial activity against Candida albicans ATCC 10231 assessed as growth inhibition serial 2-fold dilution microtitre plate method; assay type: functional
How it was run: (§1)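 MIC by serial 2-fold broth dilution in microtitre plates. Medium was YNB with ammonium sulfate as nitrogen source, pH 5.0. Growth was compared with control cultures and read on a microplate reader.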

[2] = system: Nakaseomyces glabratus; experiment: Antimicrobial activity against Candida glabrata DSM 11226 assessed as growth inhibition serial 2-fold dilution microtitre plate method; assay type: functional; how it was run: as §1
[3] = system: Candida parapsilosis; experiment: Antimicrobial activity against Candida parapsilosis DSM 5784 assessed as growth inhibition serial 2-fold dilution microtitre plate method; assay type: functional; settings: Lodderomyces parapsilosis; how it was run: as §1
[4] = system: Staphylococcus aureus; experiment: Antimicrobial activity against Staphylococcus aureus ATCC 29213 assessed as growth inhibition serial 2-fold dilution microtitre plate method; assay type: functional
How it was run: (§2)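 Bacterial MIC in Mueller Hinton Broth 2 (acid casein hydrolysate, beef extract, starch), pH 7.3. Growth was compared with control cultures and read on a microplate reader.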

[5] = system: Staphylococcus epidermidis; experiment: Antimicrobial activity against Staphylococcus epidermidis PCM 2118 assessed as growth inhibition serial 2-fold dilution microtitre plate method; assay type: functional; how it was run: as §2
[6] = system: Escherichia coli; experiment: Antimicrobial activity against Escherichia coli PCM 2560 assessed as growth inhibition serial 2-fold dilution microtitre plate method; assay type: functional; how it was run: as §2
[7] = system: Bacillus subtilis; experiment: Antimicrobial activity against Bacillus subtilis ATCC 9372 assessed as growth inhibition serial 2-fold dilution microtitre plate method; assay type: functional; how it was run: as §2
[8] = system: Pseudomonas aeruginosa; experiment: Antimicrobial activity against Pseudomonas aeruginosa ATCC 2756 assessed as growth inhibition serial 2-fold dilution microtitre plate method; assay type: functional; how it was run: as §2
[9] = Inhibition of Candida albicans glucosamine-6-phosphate synthase assessed as glucosamine-6-phosphate by Elson-Morgan method
How it was run: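 Enzyme source: cell-free extract of C. albicans GlcN-6-P synthase overproduced in E. coli. Incubated 37 °C for 30 min, stopped by 100 °C for 1 min. GlcN-6-P measured by modified Elson-Morgan. IC50 is the concentration giving 50% inhibition.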

[10] = Binding affinity to immobilized artificial membrane PC DD2 (unknown origin) by UV/Vis detector model
How it was run: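 HPLC on an IAM PC DD2 column (3 cm × 4.6 mm, 300 Å pores). Mobile phase 0.1 M phosphate buffer pH 7.2 at 1 mL/min, UV detection at 254 nm. Dead time t0 taken from citric acid retention. Capacity factor k'IAM = (tr − t0)/t0, reported as log k'IAM.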

MIC [1] [µg/mL]	MIC [2] [µg/mL]	MIC [3] [µg/mL]	MIC [4] [µg/mL]	MIC [5] [µg/mL]	MIC [6] [µg/mL]	MIC [7] [µg/mL]	MIC [8] [µg/mL]	IC50 [9] [µM]	log K [10]	SMILES
512	> 1020	> 1020	> 1020	> 1020	> 1020	> 1020	> 1020	2890	0.118	COC(=O)/C=C/C(=O)NC[C@H](N)C(=O)N(C)C.Cl
32	> 1020	> 1020	> 1020	> 1020	> 1020	> 1020	> 1020	127	-0.193	CNC(=O)[C@@H](N)CNC(=O)/C=C/C(=O)OC.Cl
> 2000	> 2000	> 2000	> 2000	> 2000	> 2000	> 2000	> 2000	4.03	-0.812	COC(=O)/C=C/C(=O)NC[C@H](N)C(=O)O
4	> 1020	> 1020	> 1020	> 1020	> 1020	> 1020	> 1020	80.7	-0.362	COC(=O)/C=C/C(=O)NC[C@H](N)C(N)=O.Cl

Source: ChEMBL document CHEMBL3397043, “Synthesis, anticandidal activity of N(3)-(4-methoxyfumaroyl)-(S)-2,3-diaminopropanoic amide derivatives--novel inhibitors of glucosamine-6-phosphate synthase” (Eur J Med Chem, 2015)
